Assay results published in ChEMBL document CHEMBL4334484, “Polyketides and a Dihydroquinolone Alkaloid from a Marine-Derived Strain of the Fungus Metarhizium marquandii” (2019).
Calls of active or inactive are those of the source. The calls are words filed in the database; no cut-off is given here.

Experiments:
[1] = system: L5178Y; experiment: Cytotoxicity against mouse L5178Y cells assessed as cell growth inhibition at 10 ug/ml measured after 72 hrs by MTT assay; format: functional, cell-based
Procedure, shortened: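 L5178Y mouse lymphoma cells, MTT read-out relative to untreated controls, compounds at 10 μg/mL. Negative control: medium with 0.1% ethylene glycol monomethyl ether/DMSO; kahalalide F positive control. Three independent experiments, each in triplicate.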

[2] = system: Mycobacterium tuberculosis; experiment: Antibacterial activity against Mycobacterium tuberculosis by CLSI protocol based broth microdilution method; format: functional
Procedure, shortened: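 Broth microdilution per CLSI guidelines. Serial 2-fold dilutions up to a highest tested concentration of 64 μg/mL, with DMSO diluted along with the compounds. Rifampicin served as positive control.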

[3] = system: Staphylococcus aureus; experiment: Antibacterial activity against Staphylococcus aureus ATCC 29213 by CLSI protocol based broth microdilution method; format: functional
Procedure, shortened: (§1)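 Serial 2-fold dilutions, DMSO diluted along with compounds; highest concentration tested 64 μg/mL. Moxifloxacin positive control for S. aureus, rifampicin for A. baumanii and P. aeruginosa.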

[4] = system: Staphylococcus aureus; experiment: Antibacterial activity against Staphylococcus aureus ATCC 700699 by CLSI protocol based broth microdilution method; format: functional; procedure, shortened: as §1
[5] = system: Acinetobacter baumannii; experiment: Antibacterial activity against Acinetobacter baumannii BAA 1605 by CLSI protocol based broth microdilution method; format: functional; procedure, shortened: as §1
[6] = system: Pseudomonas aeruginosa; experiment: Antibacterial activity against Pseudomonas aeruginosa 27853 by CLSI protocol based broth microdilution method; format: functional; procedure, shortened: as §1

CC(=O)c1cc(C)c(O)c(CC2=C(O)C(CC(=O)O)OC2=O)c1O (racemic)
Activity [1]: inactive
MIC [2]: > 100 µM
MIC [3]: > 100 µM
MIC [4]: > 100 µM
MIC [5]: > 100 µM
MIC [6]: > 100 µM

O=C1Nc2ccccc2[C@](O)(c2cccc(O)c2)[C@H]1O
Activity [1]: inactive
MIC [2]: > 100 µM
MIC [3]: > 100 µM
MIC [4]: > 100 µM
MIC [5]: > 100 µM
MIC [6]: > 100 µM
